Read-outs that look alike come from different tables or passages of the source. Residues, ends and D or L forms follow the SMILES beside them. *: point of attachment. Cbz = O=C(OCc1ccccc1)*
Columns and labels:
[1] = biological target: T1, integrin α4 (Homo sapiens, UniProt P05556+P13612); assay: Western blot analysis of integrin α4 protein; type: cell-based; details: MG132 1 µM; 96 h; LAX7R, LAX53, LAX56, REH
[2] = test system: primary ALL; details: cited from earlier work
[3] = biological target: T1, integrin α4; details: cited from earlier work
[4] = cited from earlier work
[5] = test system: HUVECs; assay: Endothelial tube formation assay; type: cell-based, human; details: data not shown
Summary of the method: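 HUVECs (4-6x10^4/well) pre-treated 30 min at 37°C with test compound (0, 5 or 25 µM) or a reference α4 antagonist (0 or 25 µM), then seeded on Matrigel-coated wells for 4-6 h at 37°C, 5% CO2. Three fields per well imaged by phase contrast (x100); nodes, segments, meshes and total area quantified by image analysis.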

[6] = biological target: VLA-4 (Homo sapiens, UniProt P05556+P13612); assay: VLA-4 conformation activation assay; type: binding; details: LAX7R and TXL3 cells; without 5 mM Mn2+
Summary of the method: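 LAX7R or TXL3 cells, 1x10^6/ml in HEPES buffer pH 7.4 with 0.1% HSA, Ca2+ and Mg2+, incubated 30 min at 37°C with test compound (0-100 µM) or human VCAM-1 ([…]), 10% PE-HUTS-21, ±5 mM Mn2+. DAPI added during final 5 min. PE MFI read on viable cells by flow cytometry; isotype control gave nonspecific binding. Occupancy curves fitted by variable-slope sigmoidal model.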

CC(C)C[C@@H](C=O)NC(=O)[C@H](CC(C)C)NC(=O)[C@H](CC(C)C)NC(=O)OCc1ccccc1 [MG132] (Cbz-Leu-Leu-Leu-aldehyde)
restoration of α4 decreased by AVA4746 (25 µM) [1]: partially restored by MG132 in all cases apart from LAX56

CCCC[C@H](NC(=O)N[C@@H](CC(=O)O)c1ccc2c(c1)OCO2)C(=O)N(Cc1cccs1)Cc1cccs1 [TBC3486]
survival of mice with primary ALL [2]: prolonged the survival of the mice

natalizumab [NZM]
de-adhesion of B-ALL cells from VCAM-1 [3]: can cause the de-adhesion of B-ALL cells from VCAM-1
progressive multifocal leukoencephalopathy ([4]; patients treated with NZM): progressive multifocal leukoencephalopathy can arise
patients with antibodies against natalizumab ([4]; patients with Crohn's disease): 7%
patients with antibodies against natalizumab ([4]; patients with MS): 11%
angiogenesis inhibition [5]: no statistical differences

vascular cell adhesion molecule-1 [VCAM-1]
conformation changes corresponding to VLA-4 activation [6]: little conformation changes

— PMC8652384 (Experimental and Therapeutic Medicine, 2021)
